# GPR7 antagonist: antagonists of human GPR7 (neuropeptides B/W receptor 1) | 290,000 tested, 1.1% active | P48145 | AID 1861 | GPR7-expressing cells, fluorescence antagonist assay | inhibition, % at 4.4 µM; in the data active = inhibition above about 16%, passing the limit was not always enough;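 also: cells stimulated with the agonist NPW; 0% = agonist with vehicle and 100% = vehicle without agonist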
# CHO parental Ca: counter-screen for OX1R antagonists: effect in parental CHO cells; inhibition, % at 5.6 µM; parental CHO-K1, ATP-induced calcium, Fluo-8 fluorescence; 330,000 tested, 0.63% active;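 active = inhibition above that plate's mean sample inhibition plus 3 SD, cut at about 26% in these data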;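 also: 0% = ATP-challenged DMSO wells and 100% = DMSO wells without ATP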
#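 Assay system: parental CHO cells; Read-out basis: percent inhibition of ATP-evoked calcium rise, normalized to controls; Benchmarks: ATP and no-ATP DMSO wells; Compound dosing: single nominal dose of 5.6 µM per compound; Signal: Fluo-8 calcium dye fluorescence; Also added: ATP as calcium-mobilizing challenge; Repeats: singlicate.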
# OX1R antag-1: human HCRTR1 antagonism. CHO/OX1R cells, Fluo-8 calcium fluorescence, orexin A. inhibition, % at 5 µM. 330,000 tested, 0.43% active. AID 434989;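 active = inhibition above its plate's threshold, mean inhibition of all tested compounds on the plate plus 3 SD, cut at about 37% in these data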;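 also: 0% = orexin A challenge wells and 100% = SB-334867-A antagonist wells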
# Target sequence (O43613 whole entry, looked up): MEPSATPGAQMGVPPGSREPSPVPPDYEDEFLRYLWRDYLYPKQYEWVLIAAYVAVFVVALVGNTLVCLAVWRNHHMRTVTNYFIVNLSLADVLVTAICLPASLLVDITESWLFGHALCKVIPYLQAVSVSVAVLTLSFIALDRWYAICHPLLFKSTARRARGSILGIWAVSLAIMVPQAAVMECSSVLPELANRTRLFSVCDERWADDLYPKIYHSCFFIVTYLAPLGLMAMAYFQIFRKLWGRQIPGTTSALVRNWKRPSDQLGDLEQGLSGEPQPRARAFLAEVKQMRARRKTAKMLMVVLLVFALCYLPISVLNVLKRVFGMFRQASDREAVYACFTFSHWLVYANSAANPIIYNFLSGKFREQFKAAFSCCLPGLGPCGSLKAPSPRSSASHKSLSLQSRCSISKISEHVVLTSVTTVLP
# OX1R antag-2: OX1R (human) antagonism | OX1R-expressing cells, FRET antagonist read-out | AID 485270 | 330,000 tested, 1.8% active | inhibition, % at 6.6 µM; in the data active = inhibition mostly above about 38%, no sharp cut-off; inactive = mostly below about 40%;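 also: 0% = agonist challenge alone and 100% = reference antagonist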
# TAAR1 agonist: human TAAR1 agonism. CHO RD-HGA16 TAAR1, Fluo-8 calcium fluorescence; vehicle wells 0%, saturating PEA agonist 100%. activation, % at 3 µM. 360,000 tested, 0.99% active;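 active = activation above the mean activation of all test compounds in the run plus 3 SD, cut at about 38% in these data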
#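 System: CHO-derived RD-HGA16 cells with stable Gα16 and human TAAR1 / Times: 17-24 h plating, Fluo-8 75 min 37 °C, 30 min RT / Technique: calcium-sensitive Fluo-8 signal, excitation 470-495, emission 515-575 nm / Measure: % activation relative to PEA EC100 response / Benchmarks: DMSO and PEA EC100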
# TAAR1 antagonist: human TAAR1 antagonism. AID 624466. CHO RD-HGA16 TAAR1, Fluo-8 calcium fluorescence, antagonist. 360,000 tested, 1.5% active. inhibition, % at 3 µM;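 active = inhibition above a per-plate cutoff, the mean inhibition of test compounds on that plate plus 3 SD, cut at about 49% in these data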;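 also: 0% = DMSO plus EC80 beta-PEA response and 100% = DMSO alone without agonist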
#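 Assay system: RD-HGA16 CHO cells with stable hTAAR1 and Gα16 / Reagent: EC80 β-phenethylamine stimulus / Doses: 3 µM, single point / Timing: dye loading 75 min at 37 °C, then 30 min room temperature / Measured by: Fluo-8 intracellular calcium dye fluorescence, real-time kinetic reads / Controls: vehicle wells and EC80 agonist wells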
# TAAR1 ag conf: confirmation of human TAAR1 agonists | shares compounds with TAAR1 agonist | activation, % at 3 µM | CHO RD-HGA16 TAAR1, Fluo-8 calcium fluorescence; scaled: DMSO 0%, maximal phenethylamine 100% | 2,400 tested, 82% active;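 active = activation above a cutoff set at the run's mean compound activation plus 3 SD, cut at about 39% in these data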
# Ga16 nonsel ag: counter-screen for TAAR1 agonists: nonselective agonists in parental cells; 2,400 tested, 50% active; shares compounds with TAAR1 agonist; CHO-Ga16 parental, Fluo-8 calcium fluorescence; normalized to maximal ATP response, DMSO zero; activation, % at 3 µM; AID 651787;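 active = activation above the run cutoff, the mean activation over all tested wells plus 3 SD, cut at about 12% in these data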;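 also: 0% = DMSO wells and 100% = maximal ATP response on the peak over basal ratio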
# TAAR1 desensitize: counter-screen for human TAAR1 agonists: agonists that desensitize TAAR1 | inhibition, % at 3 µM | CHO RD-HGA16 hTAAR1, Fluo-8 calcium, beta-PEA response inhibition | 2,400 tested, 46% active | AID 651951 | shares compounds with TAAR1 agonist;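 active = inhibition above the run cutoff, the mean inhibition of all test compounds plus 3 SD, cut at about 49% in these data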;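 also: beta-PEA stimulus applied at its EC80; loss of beta-PEA calcium signal after compound pretreatment read as receptor desensitization; 0% = DMSO with beta-PEA at EC80 and 100% = DMSO alone without agonist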
# Ga16 nonsel ant: counter-screen for TAAR1 agonists: nonselective Ga16 antagonists; CHO-Ga16 ATP-induced calcium, Fluo-8 fluorescence; 2,400 tested, 39% active; shares compounds with TAAR1 agonist; AID 651952; inhibition, % at 3 µM;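 active = inhibition above the plate's mean compound inhibition plus 3 SD, computed per plate, cut at about 22% in these data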;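 also: 0% = EC80 ATP with DMSO and 100% = DMSO wells without ATP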
# The depositor's hits bear a star; · = no result shown. This is a sample that favours compounds with a hit; in the whole collection about 4.5% have one here.
SMILES,GPR7 antagonist,CHO parental Ca,OX1R antag-1,OX1R antag-2,TAAR1 agonist,TAAR1 antagonist,TAAR1 ag conf,Ga16 nonsel ag,TAAR1 desensitize,Ga16 nonsel ant
Cc1ccc(O)c(N=CC2=C(O)c3ccccc3C2=O)c1,-5,-34,-9,64,10,8,·,·,·,·
CC(C)(C)C1CCc2onc(C(=O)NC3CCCC3)c2C1 (stereo not drawn),-11,-23,-29,8,45*,-24,71*,39*,9,5
COc1ccc(C(CCN2CCCCC2)c2c(OC)cc(OC)c3c(-c4ccccc4)cc(=O)oc23)cc1 (stereo not drawn),·,24,25,25,68*,32,66*,42*,53*,48*
CCC1(C)CC(C#N)(C#N)C(=O)NC1=O (stereo not drawn),·,·,·,·,0,-9,·,·,·,·
CC(Cc1cccs1)NC(=O)Nc1ccc(F)cc1 (stereo not drawn),-2,1,-2,24,49*,-3,82*,2,21,1
CCOC(=O)c1ccc(N2CN(CCc3ccccc3)CNC2=S)cc1,-12,-7,4,3,·,·,·,5,·,3
COc1ccc(NC(=O)Cc2ccc(Cl)cc2Cl)cn1,-7,-7,-22,15,56*,1,24,7,13,8
Cc1ccc(Cl)cc1N1CCN(C(=O)C2CCN(S(=O)(=O)c3cccnc3)CC2)CC1,3,15,21,32,13,23,·,·,·,·
COc1ccc(NC(=O)C(=O)NCC(c2ccco2)N2CCc3ccccc3C2)cc1OC (stereo not drawn),·,-22,-40,15,56*,-10,48*,2,16,12
O=c1c2ccccc2nnn1Cc1nnc(-c2ccccc2Br)o1,-3,-24,-37,17,67*,-1,115*,80*,22,1
CC(C)(C)CC(=O)Nc1nnc(C(F)(F)F)s1,-15,-8,-11,3,3,-6,·,·,·,·
CCN(CC)c1ccc2cc(-c3nnc(-c4ccc(Br)cc4)o3)c(=O)oc2c1,-8,·,·,·,·,·,·,·,·,·
CCCCCCN1C=CC(=C2C(=O)c3ccccc3C2=O)C=C1,-5,-17,-16,21,15,-3,·,·,·,·
O=C(O)CCCN1C(=O)c2ccc(Oc3cccc([N+](=O)[O-])c3)cc2C1=O,-1,7,4,56,2,-7,·,·,·,·
COc1cccc(CNC(=O)[C@@H]2CCCN2C(=O)[C@@H]2CCCN2C(=O)c2cccc(OC)c2)c1,·,·,·,·,-1,-9,·,·,·,·
COC(=O)C1=C(C)N(Cc2cccc(C(F)(F)F)c2)C(=NCc2ccc(OC)cc2)NC1c1ccccc1 (stereo not drawn),·,·,·,·,51*,59*,38*,25*,32,45*
O=S(=O)(NCCc1ccccc1)c1ccc(F)cc1,-6,-20,-18,2,73*,64*,86*,-1,80*,10
O=C1Nc2ccccc2C(=O)C1(Cl)Cc1ccccc1 (stereo not drawn),2,-11,10,23,47*,9,17,8,24,7
COc1ccc(-c2nc(CSCC(=O)N3CCc4ccccc4C3)c(C)o2)cc1OC,-4,-24,-29,26,68*,29,94*,2,60*,1
COCCN(CC(=O)Nc1cc(Cl)ccc1-n1cncn1)Cc1nc2ccccc2c(=O)[nH]1,·,-25,-41,2,6,13,·,·,·,·
Cc1ccc(S(=O)(=O)CCC(=O)OCC(=O)Nc2cc(F)ccc2C)cc1,·,-27,-16,15,-1,-13,·,·,·,·
Cc1ccc(CNC(=O)c2ccc(F)c(S(=O)(=O)N3CCOCC3)c2)cc1,·,·,·,·,1,-5,·,·,·,·
